The results in this text go back to ChEMBL document CHEMBL4837218, “Synthesis and in vitro antitumour activity of 4(R)-methyl-3-O-phosphonomethyl-α-l-threose nucleosides” (Eur J Med Chem, 2021).

For orientation: IC50 means the concentration needed to halve the response being measured.

Assay [1] relates to MDA-MB-231. Nature of the assay: Induction of mitochondrial membrane potential loss in human MDA-MB-231 cells assessed as green fluorescence intensity at 9 uM measured after 48 hrs by JC1 staining-based flow cytometry analysis (reference value: 0.8%). In kind it is functional. Background: Flow cytometry measures light scatter and fluorescence of single cells or particles in a stream.

The subject of assay [2] is MDA-MB-231. Nature of the assay: Induction of G2/M phase cell cycle arrest in human MDA-MB-231 cells assessed as increase in Cdc25c protein expression at 3 to 9 uM measured after 48 hrs by western blot analysis. The class given is functional, cell-based. The note with it: dose 3-9 µM.
The test system of assay [3] is MDA-MB-231. Nature of the assay: Induction of apoptosis in human MDA-MB-231 cells assessed as late apoptotic cells at 3 uM measured after 48 hrs by Annexin V-FITC/propidium iodide staining based flow cytometric analysis (reference value: 0.3%). In kind it is functional.
Assay [4] relates to MCF7. Nature of the assay: Induction of apoptosis in human MCF7 cells assessed as late apoptotic cells at 4 uM measured after 48 hrs in presence of cdc25c inhibitor, NSC663284 by AnnexinV-FITC/PI staining based flow cytometry (reference value: 4.9%). The class given is functional.
The subject of assay [5] is MCF7. Nature of the assay: Cell cycle arrest in human MCF7 cells assessed as accumulation at S phase at 1 uM measured after 48 hrs by propidium iodide staining based flow cytometry (reference value: 25.34 %). The class given is functional.
Assay [6] deals with MCF7. Nature of the assay: Induction of G2/M phase cell cycle arrest in human MCF7 cells assessed as upregulation of p-cdc25c at ser216 residue protein expression at 4 uM measured after 48 hrs by western blot analysis. In kind it is functional, cell-based. The method, boiled down:
(§1)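 Cells exposed to graded concentrations for 48 h, then proteins extracted. Run on SDS-PAGE (5–15% gels) and transferred to nitrocellulose. Blocked 2 h in 5% nonfat milk in PBS/0.1% Tween 20, primary antibody overnight at 4 °C, biotin-conjugated secondary 1 h. Visualized on X-ray film with densitometric quantitation; three independent experiments.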
(Immunoblotting shows a protein as a band on a membrane.)

For assay [7], the system named is MCF7. Nature of the assay: Induction of G2/M phase cell cycle arrest in human MCF7 cells assessed as increase in cdc25c protein expression at 1 to 4 uM measured after 48 hrs by western blot analysis. The class given is functional, cell-based. The note with it: dose 1-4 µM. The method, boiled down:
as §1

The subject of another assay is MGC-803. Nature of the assay: Anticancer activity against human MGC-803 cells assessed as inhibition of cell growth measured after 72 hrs by MTT assay. In kind it is functional, cell-based. The note with it: MGC-803, 72 h. A digest of the protocol: (§2)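 Cells seeded at 3000 exponentially growing cells/well and incubated 12 h at 37 °C. Medium then replaced with fresh medium containing graded compound concentrations for 72 h; 5-FU positive control. MTT (5 mg/mL solution) added for 4 h, formazan dissolved in DMSO, absorbance read at 570 nm (reference 630 nm). Relative percentage inhibition of viable cells calculated; IC50 reported as mean ± standard deviation.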

For assay [8], the system named is MDA-MB-231. Nature of the assay: Cell cycle arrest in human MDA-MB-231 cells assessed as accumulation at G2/M phase at 6 uM measured after 48 hrs by propidium iodide staining based flow cytometry (reference value: 15.46 %). In kind it is functional.
Assay [9] has as its system MCF7. Nature of the assay: Induction of mitochondrial membrane potential loss in human MCF7 cells assessed as red fluorescence intensity at 2 uM measured after 48 hrs by JC1 staining-based flow cytometry analysis (reference value: 91.9%). The class given is functional.
Assay [10] relates to MCF7. Nature of the assay: Antiproliferative activity against human MCF7 cells assessed as reduction in cell viability at 0.06 to 16 uM measured after 24 to 72 hrs by MTT assay. In kind it is functional, cell-based. The note with it: dose 0.06-16 µM, time 24-72 hrs. The method, boiled down:
(§3)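 MTT viability time course on the breast cancer cells with increasing compound concentrations for 24, 48 and 72 h. Cells seeded at 3000/well and allowed 12 h before treatment. MTT (5 mg/mL solution) applied for 4 h, crystals dissolved in DMSO, absorbance read at 570/630 nm. Viability expressed relative to untreated cells.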

For assay [11], the system named is MDA-MB-231. Nature of the assay: Induction of G2/M phase cell cycle arrest in human MDA-MB-231 cells assessed as upregulation of cdc25c protein expression at 9 uM measured after 48 hrs in presence of cdc25c inhibitor, NSC663284 by western blot analysis. In kind it is functional, cell-based.
Assay [12] has as its system MCF7. Nature of the assay: Induction of DNA damage in human MCF7 cells assessed as increase in Chk1 protein expression at 1 to 4 uM measured after 48 hrs by western blot analysis. The note with it: dose 1-4 µM. The class given is functional, cell-based. The method, boiled down: as §1
In assay [13] the test system is MDA-MB-231. Nature of the assay: Induction of G2/M phase cell cycle arrest in human MDA-MB-231 cells assessed as upregulation of p-cdc25c protein expression at 9 uM measured after 48 hrs in presence of cdc25c inhibitor, NSC663284 by western blot analysis. The class given is functional, cell-based.
Assay [14] has as its system MCF7. Nature of the assay: Anticancer activity against human MCF7 cells assessed as inhibition of cell growth measured after 72 hrs by MTT assay. The note with it: MCF7, 72 h. In kind it is functional, cell-based. A digest of the protocol: as §2
For assay [15], the system named is MCF7. Nature of the assay: Cell cycle arrest in human MCF7 cells assessed as accumulation at G2/M phase at 2 uM measured after 48 hrs by propidium iodide staining based flow cytometry (reference value: 0.01 %). In kind it is functional.
The test system of assay [16] is MDA-MB-231. Nature of the assay: Antiproliferative activity against human MDA-MB-231 cells assessed as reduction in cell viability at 0.03 to 16 uM measured after 24 to 72 hrs by MTT assay. The note with it: dose 0.03-16 µM, time 24-72 hrs. In kind it is functional, cell-based. A digest of the protocol:
as §3
In general terms: Tetrazolium dyes change colour on reduction, which living cells bring about.

The next assay deals with ECa-109 cell line. Nature of the assay: Antiproliferative activity against human ECa-109 cells assessed as cell growth inhibition measured after 72 hrs by MTT assay. In kind it is functional, cell-based. The note with it: ECa-109, 72 h. The method, boiled down: as §2
Assay [17] has as its system MDA-MB-231. Nature of the assay: Induction of apoptosis in human MDA-MB-231 cells assessed as early apoptotic cells at 6 uM measured after 48 hrs by Annexin V-FITC/propidium iodide staining based flow cytometric analysis (reference value: 1%). The class given is functional.
In assay [18] the test system is MDA-MB-231. Nature of the assay: Induction of apoptosis in human MDA-MB-231 cells assessed as increase in cleaved PARP protein expression at 9 uM measured after 48 hrs in presence of cdc25c inhibitor, NSC663284 by western blot analysis. The class given is functional, cell-based. The method, boiled down:
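Four arms per cell line: untreated, test compound, 0.3 µM NSC663284 alone, and combination. Proteins harvested after 48 h and resolved by SDS-PAGE on 5–15% gels, transferred to nitrocellulose. Blocked 2 h in milk/PBS-Tween, primary antibodies overnight at 4 °C, biotin-conjugated secondary. Read on X-ray film with densitometry.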

Assay [19] has as its system MDA-MB-231. Nature of the assay: Induction of G2/M phase cell cycle arrest in human MDA-MB-231 cells assessed as downregulation of p-cdc2 protein expression at 9 uM measured after 48 hrs in presence of cdc25c inhibitor, NSC663284 by western blot analysis. The class given is functional, cell-based.
Another assay concerns GES1. Nature of the assay: Antiproliferative activity against human GES1 cells assessed as growth inhibition measured after 72 hrs by MTT assay. In kind it is functional, cell-based. The note with it: GES1, 72 h. A digest of the protocol:
as §2

The test system of assay [20] is MDA-MB-231. Nature of the assay: Induction of apoptosis in human MDA-MB-231 cells assessed as late apoptotic cells at 9 uM measured after 48 hrs in presence of cdc25c inhibitor, NSC663284 by AnnexinV-FITC/PI staining based flow cytometry (reference value: 8.3%). In kind it is functional.
Assay [21] has as its system MDA-MB-231. Nature of the assay: Induction of apoptosis in human MDA-MB-231 cells assessed as increase in Bax to Bcl2 ratio at 3 to 9 uM measured after 48 hrs by western blot analysis. In kind it is functional, cell-based. The note with it: dose 3-9 µM. A digest of the protocol: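 MCF-7 and MDA-MB-231 breast cancer cells treated 48 h with a concentration series, then lysed for protein. SDS-PAGE on 5–15% gels, transfer to nitrocellulose. Blocked 2 h in 5% nonfat milk/PBS-0.1% Tween 20, primary antibodies overnight at 4 °C, biotin-conjugated secondary 1 h. X-ray film detection with densitometric quantification.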

Activity calls are given as the source filed them. The rule behind the calls is not given here.

As for `C[C@H]1O[C@@H](n2cnc3c(N)nc(F)nc32)[C@H](O)[C@H]1OCP(=O)([O-])[O-].[Na+].[Na+]`, the Activity in the assay on MDA-MB-231 [1] was found to be 63%; with MDA-MB-231 [3] it was 13%; with MCF7 [4], 5.2%; in the assay with MCF7 [5], 18.63%; with MDA-MB-231 [8], 28.54%; in the assay on MCF7 [9] it was 67.2%. In addition, the Activity with MCF7 [15] stood at 17.9%; with MDA-MB-231 [17] it was 19.1%; with MDA-MB-231 [20], 3.2%. Besides, the result in the assay with MDA-MB-231 [2], in the assay on MCF7 [6], in the assay on MCF7 [7], with MCF7 [10], in the assay on MCF7 [12] and in the assay with MDA-MB-231 [16] was Active. Further, the result in the assay with MDA-MB-231 [21] was Active. Also, the IC50 with MGC-803 stood at 6.18 µM; in the assay on MCF7 [14] it was 0.476 µM; in the assay on ECa-109 cell line, 2.57 µM; in the assay on GES1 it was 5.09 µM. The outcome in the assay with MDA-MB-231 [11], in the assay on MDA-MB-231 [13], in the assay with MDA-MB-231 [18] and in the assay on MDA-MB-231 [19] was inactive.
